The values that follow come from paper PMC12376074 (Toxicology in vitro : an international journal published in …, 2019).

Like-named read-outs stand apart in the source and are kept apart here.

As usually defined, the IC50 is the point on the concentration scale where inhibition reaches its midpoint.

The conditions of series [1]: cited from earlier work.
The next series deals with cleaved caspase-3. Nature of the series: Western blot of cleaved caspase-3 in HepG2 cells. It is filed as cell-based, human. Particulars: 48 h. A general note: In western blotting, separated proteins are transferred to a membrane and probed.
For series [2], the system named is HepG2 cells. As to the kind of experiment: LDH release assay. The conditions noted are these: 48 h, concentrations above the 0.5 IC50. It is filed as cell-based, human. (In general: LDH leaks from cells whose membrane has failed.)
For the next series, the system named is Bcl-2, Mcl-1, Bax. Nature of the series: Western blot of Bcl-2 family proteins in HepG2 cells. It is filed as cell-based, human. The conditions noted are these: 48 h.
Series [3] concerns HepG2 cells. As to the kind of experiment: MTT cell viability assay. It is filed as cell-based, human. The conditions noted are these: read-out: IC50 on cell growth. For orientation: Tetrazolium assays rely on reduction of a dye to a coloured formazan, in cell work by metabolically active cells.
The subject of series [4] is phosphorylation of p38, JNK, and ERK1/2. As to the kind of experiment: Western blot of MAPK phosphorylation in HepG2 cells. It is filed as cell-based, human. The conditions noted are these: 48 h.
Series [5] relates to HepG2 cells. As to the kind of experiment: Caspase-3/7 activity measurement. Particulars: 0.1 IC50, 0.5 IC50 and IC50, 48 h. It is filed as cell-based, human.
The next series relates to CYP2C8. Nature of the series: Western blot of CYP2C8 expression. It is filed as cell-based, human. The conditions noted are these: 30 μM, CYP2C8 overexpressing cells, 48 h. An outline of the steps:
(§1)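 HepG2 cells overexpressing CYP2C8 or CYP3A4 were co-incubated 48 h with test compound, with or without 30 μM rifampicin or ketoconazole. RIPA lysates (protease inhibitors, 30 min on ice, 12,000g) were BCA-quantified, and 20–60 μg protein was run on 10% SDS-PAGE and blotted to PVDF. Blots were probed with goat polyclonal anti-CYP2C8 or mouse monoclonal anti-CYP3A4, detected by ECL, and quantified against β-actin.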

Series [6] relates to HepG2 cells overexpressing CYP2C8. As to the kind of experiment: Toxicity of CYP inhibitor to CYP2C8 cells. It is filed as cell-based, human. The conditions noted are these: 30 μM.
The nature of series [7]: MTT cell viability assay, CYP2C19 cells. The conditions noted are these: human, HepG2 cells overexpressing CYP2C19. It is filed as cell-based.
The nature of series [8]: MTT cell viability assay, CYP1B1 cells. It is filed as cell-based. The conditions noted are these: human, HepG2 cells overexpressing human CYP1B1.
Series [9] can be described thus: MTT cell viability assay, CYP2C8 cells. It is filed as cell-based. Particulars: human, HepG2 cells overexpressing CYP2C8, IC50, CYP2C8 overexpressing cells, ADQ 1.56–50 μM.
Series [10] can be described thus: MTT cell viability assay, CYP1A2 cells. Particulars: human, HepG2 cells overexpressing CYP1A2. It is filed as cell-based.
Series [11] can be described thus: MTT cell viability assay, CYP vector cells. It is filed as cell-based. Particulars: human, HepG2/CYP vector cells (empty-vector control), ADQ 1.56–50 μM.
Series [12] can be described thus: MTT cell viability assay, CYP3A4 cells. Particulars: human, HepG2 cells overexpressing CYP3A4, IC50, CYP3A4 overexpressing cells. It is filed as cell-based.
A short description of series [13]: MTT cell viability assay, CYP1A1 cells. It is filed as cell-based. The conditions noted are these: human, HepG2 cells overexpressing CYP1A1.
A short description of series [14]: MTT cell viability assay, CYP3A5 cells. It is filed as cell-based. The conditions noted are these: human, HepG2 cells overexpressing CYP3A5.
In a further series the test system is CYP3A4. Nature of the series: Western blot of CYP3A4 expression. It is filed as cell-based, human. Particulars: 30 μM, CYP3A4 overexpressing cells, 48 h. Summed up:
as §1

Series [15] has as its system HepG2 cells overexpressing CYP3A4. Nature of the series: Toxicity of CYP inhibitor to CYP3A4 cells. It is filed as cell-based, human. The conditions noted are these: 30 μM.

For the molecule `CCNCc1cc(Nc2ccnc3cc(Cl)ccc23)ccc1O` [NADQ, N-desethylamodiaquine], the “half-life (t1/2) of NADQ relative to ADQ (longer)” value in series [1] (after oral administration of ADQ, ref Laurent et al., 1993, Scarsi et al., 2014) is recorded as 20- to 50 fold. Further, the “Cmax of NADQ in vivo relative to ADQ (higher)” value in series [1] (in vivo, ref Lai et al., 2009) is above 20 fold. For the same molecule, the “expression level of cleaved caspase-3” value with cleaved caspase-3 was “increase”. Further, in the series with HepG2 cells [2], the “LDH release relative to vehicle control” value was above 4 fold. Also, in the series with Bcl-2, Mcl-1, Bax, the “expression level of pro-apoptotic member Bax” value is on record as “no change”; the “expression levels of anti-apoptotic members Bcl-2 and Mcl-1” value is “no change”. For the same molecule, the IC50 in the series with HepG2 cells [3] (HepG2 cells, 1.56–50 μM, 48 h, MTT) is 15 µM. The “phosphorylation of p38, JNK, and ERK1/2” value in [4] is “markedly increased”. Further, the caspase-3/7 activity entry in the series with HepG2 cells [5] was “increased the activity of caspase-3/7 in a concentration-dependent manner”.
Turning to `CO[C@H]1/C=C/O[C@@]2(C)Oc3c(C)c(O)c4c(O)c(c(/C=N/N5CCN(C)CC5)c(O)c4c3C2=O)NC(=O)/C(C)=C\C=C\[C@H](C)[C@H](O)[C@@H](C)[C@@H](O)[C@@H](C)[C@H](OC(C)=O)[C@@H]1C` [rifampicin], the “expression level of CYP2C8” value with CYP2C8 is “markedly reduced”. Also, the “toxicity of the CYP inhibitor to cells” value in [6] is listed as “not toxic”.
For `CCN(CC)Cc1cc(Nc2ccnc3cc(Cl)ccc23)ccc1O` [ADQ, Amodiaquine], the IC50 at 48 h in series [7] is 17.3 µM; in series [8], 25.7 µM; in series [9], 11.7 µM; in series [10] it was 18.7 µM; in [11], 17.1 µM; in [12] (ADQ 1.56–50 μM) it was 14 µM. Moreover, the IC50 at 48 h in [12] (ADQ 3.13–50 μM, no CYP inhibitor) came out at 14.8 µM; in series [13], 26.4 µM; in series [14], 17.1 µM. Also, the “expression level of cleaved caspase-3” value in the series with cleaved caspase-3 was “increase”. Also, the “expression level of pro-apoptotic member Bax” value in the series with Bcl-2, Mcl-1, Bax is “increased”. Also, the “expression levels of anti-apoptotic members Bcl-2 and Mcl-1” value with Bcl-2, Mcl-1, Bax is “decreased”. The IC50 with HepG2 cells [3] (Homo sapiens, HepG2, 48 h) was 17.4 µM. Moreover, the “phosphorylation of p38, JNK, and ERK1/2” value in [4] is “no change”. Moreover, the caspase-3/7 activity entry in the series on HepG2 cells [5] is listed as “increased the activity of caspase-3/7 in a concentration-dependent manner”.
For `CC(=O)N1CCN(c2ccc(OCC3COC(Cn4ccnc4)(c4ccc(Cl)cc4Cl)O3)cc2)CC1` (stereo not shown) [ketoconazole], the “expression level of CYP3A4” value in the series with CYP3A4 is on record as “markedly reduced”. Besides, in [15], the “toxicity of the CYP inhibitor to cells” value was “not toxic”.
